Key:
[1] = tested on: L1210; assay: Concentration required for 50% inhibition of L1210 murine leukemia cell growth in MTT assay; format: functional, cell-based; details: Mus musculus
[2] = tested on: P388; assay: Concentration required for 50% inhibition of P388 murine leukemia cell growth in MTT assay; format: functional, cell-based; details: Mus musculus
[3] = tested on: K562; assay: Concentration required for 50% inhibition of K562 human chronic myelogenous leukemia cell growth in MTT assay; format: functional, cell-based
How it was run: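 K562 cells grown at 37 °C with compound for 5 days; growth read by MTT assay; IC50 taken as concentration giving 50% decrease in cell growth.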

[4] = tested on: K562; assay: Effect upon G2 M phase of cell cycle relative to untreated control; format: functional, Homo sapiens; parameters: unit not given here
[5] = biological target: T1, Tubulin (Sus scrofa, UniProt P02554+P02550); assay: Effect on tubulin binding and the concentration required to cause 50% decrease in tubulin assembly at 350 nm.; format: protein assay
How it was run: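 Tubulin assembly followed by increase in turbidity at 350 nm; IC50 is the concentration causing 50% decrease in assembly.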

[6] = biological target: T1, Tubulin; assay: Concentration required to cause 50% decrease in the binding of [3H]colchicine from purified porcine tubulin.; format: protein assay
[7] = tested on: K562; assay: Effect upon S phase of cell cycle relative to untreated control; format: functional, Homo sapiens; parameters: unit not given here
[8] = tested on: K562; assay: Effect upon G0-G1 phase of cell cycle relative to untreated control; format: functional, Homo sapiens; parameters: unit not given here

Q: How did the IC50 [1] turn out when COc1ccc(-c2cc(OC)c(OC)c(OC)c2)cc1O was run?
A: > 50000 nM

Q: COc1ccc(CCc2cc(OC)c(OC)c(OC)c2)cc1O was tested. Which IC50 [2] did it give?
A: 110 nM

Q: Which IC50 [3] does the source give for COc1ccc(Nc2cc(OC)c(OC)c(OC)c2)cc1 here?
A: 3000 nM

Q: With COc1ccc(C(O)Cc2cc(OC)c(OC)c(OC)c2)cc1O (centres undefined) as the compound, how does the IC50 [2] read?
A: 33000 nM

Q: With COc1ccc(Oc2ccc(C)c(C)c2)cc1 as the compound, how does the IC50 [3] read?
A: 24000 nM

Q: COc1ccc(OCc2cc(OC)c(OC)c(OC)c2)cc1O was tested. Which Activity [4] did it give?
A: 78.3

Q: And the IC50 [5]?
A: 22500 nM

Q: What about the IC50 [6] of the same compound?
A: 226000 nM

Q: What about the Activity [7] of the same compound?
A: 17.9

Q: And the IC50 [3]?
A: 120 nM

Q: What about the Activity [8] of the same compound?
A: 3.8

Q: What does the source list for COc1ccc(Nc2cc(OC)c(OC)c(OC)c2)cc1O?
A: Activity [4]: 87.2; IC50 [5]: > 100000 nM; IC50 [6]: 298000 nM; Activity [7]: 9.4; IC50 [3]: 2600 nM; Activity [8]: 3.4

Q: Which Activity [4] does the source give for COc1ccc(OCc2cc(OC)c(OC)c(OC)c2)cc1C=O here?
A: 57.8

Q: And the IC50 [5]?
A: 600 nM

Q: And the IC50 [6]?
A: 4000 nM

Q: What about the Activity [7] of the same compound?
A: 33.1

Q: And the IC50 [3]?
A: 170 nM

Q: What about the Activity [8] of the same compound?
A: 9.1

Q: With COc1ccc(COc2cc(OC)c(OC)c(OC)c2)cc1OCC=O as the compound, how does the IC50 [3] read?
A: 2500 nM

Q: With COc1ccc(Oc2cc(OC)c(OC)c(OC)c2)cc1OCc1ccccc1 as the compound, how does the IC50 [3] read?
A: 51000 nM

Q: With C=CCOc1cc(COc2cc(OC)c(OC)c(OC)c2)ccc1OC as the compound, how does the IC50 [3] read?
A: 30000 nM

Q: Which IC50 [2] does the source give for COc1ccc(CC(O)c2cc(OC)c(OC)c(OC)c2)cc1O (centres undefined) here?
A: 33 nM

Q: For COc1ccc(OCc2cc(OC)c(OC)c(OC)c2)cc1CO, which IC50 [3] is on record?
A: 60000 nM

Q: With COc1ccc([C@@H](O)[C@H](O)c2cc(OC)c(OC)c(OC)c2)cc1O as the compound, how does the IC50 [2] read?
A: 19000 nM

Q: For COc1ccc(COc2cc(OC)c(OC)c(OC)c2)cc1O, which Activity [4] is on record?
A: 82.5

Q: What about the IC50 [5] of the same compound?
A: 6600 nM

Q: What about the IC50 [6] of the same compound?
A: 36000 nM

Q: What about the Activity [7] of the same compound?
A: 14

Q: What about the IC50 [3] of the same compound?
A: 20 nM

Q: And the Activity [8]?
A: 3.5

Q: Which Activity [4] does the source give for COc1ccc(Oc2cc(OC)c(OC)c(OC)c2)cc1O here?
A: 73.4

Q: What about the IC50 [5] of the same compound?
A: 16300 nM

Q: And the IC50 [6]?
A: 36000 nM

Q: And the Activity [7]?
A: 22.3

Q: And the IC50 [3]?
A: 50 nM

Q: And the Activity [8]?
A: 4.3

Q: For COc1ccc(Oc2cc(OC)c(OC)c(OC)c2)cc1, which IC50 [3] is on record?
A: 380 nM

Q: Which IC50 [3] does the source give for COc1ccc(COc2cc(OC)c(OC)c(OC)c2)cc1OCC(O)CO (centres undefined) here?
A: 90000 nM

Q: With COc1ccc(C#Cc2cc(OC)c(OC)c(OC)c2)cc1O as the compound, how does the IC50 [3] read?
A: 21000 nM

Q: With COc1ccc([C@H](O)[C@@H](O)c2cc(OC)c(OC)c(OC)c2)cc1O as the compound, how does the IC50 [2] read?
A: 2000 nM

Q: With COc1ccc(Nc2cc(OC)c(OC)c(OC)c2)cc1OCc1ccccc1 as the compound, how does the IC50 [3] read?
A: 15000 nM

Q: How did the IC50 [2] turn out when COc1ccc(/C=C\c2cc(OC)c(OC)c(OC)c2)cc1O [COMBRETASTATIN A4] was run?
A: 160 nM

Q: COc1ccc(/C=C/c2cc(OC)c(OC)c(OC)c2)cc1O [E-COMBRETASTATIN A-4] was tested. Which IC50 [2] did it give?
A: 2.6 nM

Q: How did the IC50 [2] turn out when COc1ccc(C(=O)c2cc(OC)c(OC)c(OC)c2)cc1O [PHENSTATIN] was run?
A: 10 nM
